In ChEMBL document CHEMBL1921722, “In vitro and in vivo evaluation of select kahalalide F analogs with antitumor and antifungal activities” (Bioorg Med Chem, 2011):
Converted amounts (≈) assume the structure as drawn. The source made the active and inactive calls. No cut-off for these calls is given here.

Key:
[1] = tested on: NCI-H460; assay: Cytotoxicity against human NCI-H460 cells assessed as cell growth at 80 uM by sulforhodamine B assay relative to control; type: functional; conditions: read-out: Activity
[2] = tested on: SNB-75; assay: Cytotoxicity against human SNB75 cells by sulforhodamine B assay; type: functional
Outline: (§1)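 NCI Developmental Therapeutics Program 60-cell-line human tumor panel screen, run at NCI. A single-concentration pre-screen was followed by a five-concentration dose-response in 10-fold steps. GI50 is the concentration that reduces growth of treated cells to half that of untreated control cells. TGI is the concentration that completely halts growth.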

[3] = tested on: TK-10; assay: Cytotoxicity against human TK10 cells assessed as cell growth at 800 nM by sulforhodamine B assay relative to control; type: functional; conditions: read-out: Activity
[4] = tested on: 786-0; assay: Cytotoxicity against human 786-0 cells assessed as cell growth at 80 uM by sulforhodamine B assay relative to control; type: functional; conditions: read-out: Activity
Outline: (§2)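 Run at NCI in the DTP 60-cell-line human tumor panel by standard procedure. Compounds were first screened at a single concentration, then tested at five tenfold-spaced concentrations. GI50 is the concentration reducing treated-cell growth to half that of untreated controls; TGI is the concentration completely halting growth.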

[5] = tested on: HL-60(TB); assay: Cytotoxicity against human HL-60(TB) cells assessed as cell growth at 8 nM by sulforhodamine B assay relative to control; type: functional; conditions: read-out: Activity
[6] = tested on: HCT-116; assay: Cytotoxicity against human HCT116 cells assessed as cell growth at 8 uM by sulforhodamine B assay relative to control; type: functional; conditions: read-out: Activity
[7] = tested on: SN12C; assay: Cytotoxicity against human SN12C cells assessed as cell growth at 8 uM by sulforhodamine B assay relative to control; type: functional; conditions: read-out: Activity
[8] = tested on: OVCAR-8; assay: Cytotoxicity against human OVCAR8 cells assessed as cell growth at 8 nM by sulforhodamine B assay relative to control; type: functional; conditions: read-out: Activity
[9] = tested on: DU-145; assay: Cytotoxicity against human DU145 cells assessed as cell growth at 800 nM by sulforhodamine B assay relative to control; type: functional; conditions: read-out: Activity
[10] = tested on: OVCAR-3; assay: Cytotoxicity against human OVCAR3 cells assessed as cell growth at 80 uM by sulforhodamine B assay relative to control; type: functional; conditions: read-out: Activity
[11] = tested on: RPMI-8226; assay: Cytotoxicity against human RPMI8226 cells assessed as cell growth at 8 nM by sulforhodamine B assay relative to control; type: functional; conditions: read-out: Activity
[12] = tested on: OVCAR-3; assay: Cytotoxicity against human OVCAR3 cells by sulforhodamine B assay; type: functional; outline: as §1
[13] = tested on: BT-549; assay: Cytotoxicity against human BT549 cells assessed as cell growth at 8 nM by sulforhodamine B assay relative to control; type: functional; conditions: read-out: Activity; outline: as §2
[14] = tested on: RXF 393; assay: Cytotoxicity against human RXF393 cells assessed as cell growth at 80 uM by sulforhodamine B assay relative to control; type: functional; conditions: read-out: Activity
[15] = tested on: Malme-3M; assay: Cytotoxicity against human MALME-3M cells assessed as cell growth at 800 nM by sulforhodamine B assay relative to control; type: functional; conditions: read-out: Activity
[16] = tested on: U-251; assay: Cytotoxicity against human U251 cells assessed as cell growth at 80 uM by sulforhodamine B assay relative to control; type: functional; conditions: read-out: Activity
[17] = tested on: UACC-257; assay: Cytotoxicity against human UACC257 cells assessed as cell growth at 80 nM by sulforhodamine B assay relative to control; type: functional; conditions: read-out: Activity
[18] = tested on: NCI-H226; assay: Cytotoxicity against human NCI-H226 cells assessed as cell growth at 800 nM by sulforhodamine B assay relative to control; type: functional; conditions: read-out: Activity
[19] = tested on: NCI-H23; assay: Cytotoxicity against human NCI-H23 cells assessed as cell growth at 80 uM by sulforhodamine B assay relative to control; type: functional; conditions: read-out: Activity
[20] = tested on: MOLT-4; assay: Cytotoxicity against human MOLT4 cells assessed as cell growth at 80 uM by sulforhodamine B assay relative to control; type: functional; conditions: read-out: Activity
[21] = tested on: 786-0; assay: Cytotoxicity against human 786-0 cells assessed as cell growth at 800 nM by sulforhodamine B assay relative to control; type: functional; conditions: read-out: Activity; outline: as §2
[22] = tested on: COLO 205; assay: Cytotoxicity against human COLO205 cells assessed as cell growth at 8 uM by sulforhodamine B assay relative to control; type: functional; conditions: read-out: Activity; outline: as §2
[23] = tested on: HCT-116; assay: Cytotoxicity against human HCT116 cells assessed as cell growth at 80 uM by sulforhodamine B assay relative to control; type: functional; conditions: read-out: Activity
[24] = tested on: Aspergillus fumigatus; assay: Antimicrobial activity against Aspergillus fumigatus ATCC 90906 by CLSI method; type: functional, organism-based
[25] = tested on: Escherichia coli; assay: Antimicrobial activity against Escherichia coli ATCC 35218 by CLSI method; type: functional, organism-based
[26] = tested on: Hs-578T; assay: Cytotoxicity against human Hs578T cells assessed as cell growth at 800 nM by sulforhodamine B assay relative to control; type: functional; conditions: read-out: Activity
[27] = tested on: KM12; assay: Cytotoxicity against human KM12 cells assessed as cell growth at 800 nM by sulforhodamine B assay relative to control; type: functional; conditions: read-out: Activity
[28] = tested on: Fusarium sp.; assay: Antimicrobial activity against Fusarium sp. by CLSI method; type: functional, organism-based
[29] = tested on: EKVX; assay: Cytotoxicity against human EKVX cells assessed as cell growth at 80 uM by sulforhodamine B assay relative to control; type: functional; conditions: read-out: Activity
[30] = tested on: NCI-H322M; assay: Cytotoxicity against human NCI-H322M cells assessed as cell growth at 800 nM by sulforhodamine B assay relative to control; type: functional; conditions: read-out: Activity
[31] = tested on: HOP-62; assay: Cytotoxicity against human HOP62 cells assessed as cell growth at 800 nM by sulforhodamine B assay relative to control; type: functional; conditions: read-out: Activity
[32] = tested on: OVCAR-8; assay: Cytotoxicity against human OVCAR8 cells assessed as cell growth at 800 nM by sulforhodamine B assay relative to control; type: functional; conditions: read-out: Activity
[33] = tested on: Hs-578T; assay: Cytotoxicity against human Hs578T cells by sulforhodamine B assay; type: functional; outline: as §1
[34] = tested on: SN12C; assay: Cytotoxicity against human SN12C cells assessed as cell growth at 80 nM by sulforhodamine B assay relative to control; type: functional; conditions: read-out: Activity
[35] = tested on: SK-MEL-5; assay: Cytotoxicity against human SK-MEL-5 cells by sulforhodamine B assay; type: functional; outline: as §1
[36] = tested on: NCI-H522; assay: Cytotoxicity against human NCI-H522 cells assessed as cell growth at 80 nM by sulforhodamine B assay relative to control; type: functional; conditions: read-out: Activity
[37] = tested on: SW-620; assay: Cytotoxicity against human SW620 cells by sulforhodamine B assay; type: functional; outline: as §1
[38] = tested on: UO-31; assay: Cytotoxicity against human UO31 cells assessed as cell growth at 80 uM by sulforhodamine B assay relative to control; type: functional; conditions: read-out: Activity
[39] = tested on: NCI/ADR-RES; assay: Cytotoxicity against human NCI/ADR-RES cells assessed as cell growth at 80 nM by sulforhodamine B assay relative to control; type: functional; conditions: read-out: Activity
[40] = tested on: MDA-MB-231; assay: Cytotoxicity against human MDA-MB-231 cells assessed as cell growth at 80 nM by sulforhodamine B assay relative to control; type: functional; conditions: read-out: Activity
[41] = tested on: MCF7; assay: Cytotoxicity against human MCF7 cells assessed as cell growth at 80 nM by sulforhodamine B assay relative to control; type: functional; conditions: read-out: Activity

## C/C=C1\NC(=O)[C@H](Cc2ccccc2)NC(=O)[C@@H](C(C)C)NC(=O)[C@@H]([C@@H](C)CC)NC(=O)[C@H](NC(=O)[C@H](NC(=O)[C@H](CCCNCc2ccc(F)c(C)c2)NC(=O)[C@H]2CCCN2C(=O)[C@H](NC(=O)[C@@H](NC(=O)[C@@H](NC(=O)[C@H](NC(=O)CCCC(C)C)C(C)C)[C@@H](C)O)C(C)C)C(C)C)[C@@H](C)CC)[C@@H](C)OC(=O)[C@H](C(C)C)NC1=O
[1]
  growth at 80 µM: 2%
[2]; read-out: GI50
  GI50: 370 nM
[2]; read-out: TGI
  TGI: 1250 nM
[2]; read-out: pGI50 (converted)
  GI50: 372 nM
[2]; read-out: pTGI (converted)
  TGI: 1260 nM
[3]
  growth at 0.8 µM: 101%
[4]
  growth at 80 µM: -98%
[5]
  growth at 0.008 µM: 91%
[6]
  growth at 8 µM: -100%
[7]
  growth at 8 µM: -81%
[8]
  growth at 0.008 µM: 107%
[9]
  growth at 0.8 µM: -85%
[10]
  growth at 80 µM: -90%
[11]
  growth at 0.008 µM: 128%
[12]
  GI50: 437 nM
  LC50: 3470 nM
[12]; read-out: pTGI (converted)
  TGI: 1480 nM
[13]
  growth at 0.008 µM: 106%
[14]
  growth at 80 µM: -79%
[15]
  growth at 0.8 µM: 102%
[16]
  growth at 80 µM: -89%
[17]
  growth at 0.08 µM: 101%
[18]
  growth at 0.8 µM: 98%
[19]
  growth at 80 µM: -82%
[20]
  growth at 80 µM: 9%
[21]
  growth at 0.8 µM: 96%
[22]
  growth at 8 µM: -76%
[23]
  growth at 80 µM: -94%
[24]
  IC50: 3090 nM
  MFC: 10 µM (≈ 16 µg/mL)
  MIC: 10 µM (≈ 16 µg/mL)
[25]
  Activity: inactive
[26]
  growth at 0.8 µM: -5%
[27]
  growth at 0.8 µM: -55%
[28]
  Activity: Active
[29]
  growth at 80 µM: -59%
[30]
  growth at 0.8 µM: -90%
[31]
  growth at 0.8 µM: 87%
[32]
  growth at 0.8 µM: 92%
[33]
  LC50: > 75900 nM
[33]; read-out: GI50
  GI50: 217 nM
[33]; read-out: TGI
  TGI: 665 nM
[33]; read-out: pGI50 (converted)
  GI50: 219 nM
[33]; read-out: pTGI (converted)
  TGI: 661 nM
[34]
  growth at 0.08 µM: 94%
[35]
  GI50: 1150 nM
  LC50: 3980 nM
[35]; read-out: pTGI (converted)
  TGI: 2140 nM
[36]
  growth at 0.08 µM: 101%
[37]
  GI50: 513 nM
  LC50: 3310 nM
[37]; read-out: pTGI (converted)
  TGI: 1450 nM
[38]
  growth at 80 µM: -11%
[39]
  growth at 0.08 µM: 88%
[40]
  growth at 0.08 µM: 98%
[41]
  growth at 0.08 µM: 101%
